{"source": "paper PMC3447998", "about": "(Biochemistry, 2012)", "key": {"[1]": {"target": "T1, recombinant human NRMT (Homo sapiens, UniProt Q9BV86)", "T1 sequence (Q9BV86 1-223)": "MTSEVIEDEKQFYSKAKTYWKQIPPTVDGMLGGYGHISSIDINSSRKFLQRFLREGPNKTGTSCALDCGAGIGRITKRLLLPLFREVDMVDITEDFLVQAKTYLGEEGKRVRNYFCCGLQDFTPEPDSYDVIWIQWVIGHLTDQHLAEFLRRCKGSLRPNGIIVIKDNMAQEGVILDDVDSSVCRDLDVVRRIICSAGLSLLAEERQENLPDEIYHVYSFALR", "test": "Isothermal titration calorimetry", "type": "binding", "conditions": "25°C, pH 8.0; for binding to recombinant human NRMT (in words): 10 residue RCC1 N-terminal peptides", "procedure,_shortened": "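Recombinant NRMT was dialyzed overnight at 4°C against 50 mM Tris, 50 mM potassium acetate, pH 8.0. Ten-residue RCC1 N-terminal peptides, unmodified or N-methylated, were dissolved in the same buffer. At 25°C, 100 µM enzyme was titrated with 800–1000 µM peptide, and binding curves were fitted.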"}, "[2]": {"system": "recombinant NRMT (SPK-RCC1 substrate)", "test": "In vitro product inhibition assay, SPK-RCC1 substrate", "type": "biochemical", "conditions": "increasing concentrations of product peptide; n=2", "procedure,_shortened": "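Recombinant NRMT methylated RCC1 protein substrates bearing SPK or PPK N-termini in vitro. Increasing concentrations of N-trimethylated SPK or N-dimethylated PPK RCC1 product peptides were present. The read-out was N-terminal methylation of the substrate protein, normalized to the lowest product-peptide condition.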"}, "[3]": {"system": "endogenous NRMT (293LT cells)", "test": "Co-precipitation of endogenous NRMT with FLAG-tagged substrate proteins", "type": "binding", "conditions": "C-terminally FLAG-tagged protein expressed in 293LT cells", "procedure,_shortened": "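C-terminally FLAG-tagged RCC1 or VRK2 expressed in 293LT cells, immunoprecipitated with anti-FLAG, and run on 10% polyacrylamide gel with Coomassie staining. On-bead material washed 3× with 100 mM ammonium bicarbonate (pH 8.0), then reduced, carbamidomethylated and digested with endoproteinase Glu-C (enzyme:protein 1:20). Peptides acidified to pH 3.5 and analysed by nano-LC-MS on C18 capillary columns.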"}, "[4]": {"system": "N-terminus of protein", "conditions": "yeast and mammals; ref [24],[25]; cited from earlier work"}}, "note": "“Also recorded” adds a separate entry of the source. Where a SMILES comes first, the peptide text is derived from it. Where no end group is shown, it is not given here. The star is where a group is joined. X2 = C[N+](C)(C)[C@@H](CO)C(=O)*; X1 = C[N+]1(C)CCC[C@H]1C(=O)*"}
{"compound": "PPKRIAKRRS [PPKRIAKRRS]", "values": [{"measurement": "Kd", "setting": "[1]; Kd, bi-phasic titration curve, second phase", "result": 136, "unit": "nM"}]}
{"compound": "PPQRIAKRRS", "values": [{"measurement": "binding to recombinant human NRMT (in words)", "setting": "[1]", "result": "very low affinity binding (in mM range, data not shown)"}]}
{"compound": "CC[C@H](C)[C@H](NC(=O)[C@H](CCCNC(=N)N)NC(=O)[C@H](CCCCN)NC(=O)[C@@H]1CCCN1C(=O)[C@H](CO)[N+](C)(C)C)C(=O)N[C@@H](C)C(=O)N[C@@H](CCCCN)C(=O)N[C@@H](CCCNC(=N)N)C(=O)N[C@@H](CCCNC(=N)N)C(=O)N[C@@H](CO)C(=O)O", "note": "[me3SPKRIAKRRS] (X2-PKRIAKRRS-OH; C-terminus assumed)", "values": [{"measurement": "concentration of efficient inhibition of N-terminal methylation of SPK-RCC1", "setting": "[2]", "result": 1.3, "unit": "µM"}, {"measurement": "binding to recombinant human NRMT (in words)", "setting": "[1]", "result": "bound to recombinant human NRMT with high affinity"}]}
{"compound": "VRK2-FLAG: FLAG-tagged VRK2, possesses a P-P-K motif", "values": [{"measurement": "capture / co-precipitation of endogenous NRMT (in words)", "setting": "[3]", "result": "efficiently captured endogenous NRMT"}, {"measurement": "capture / co-precipitation of endogenous NRMT (in words)", "setting": "[3]; listed as VRK2", "result": "captured more NRMT than the RCC1; also recorded: NRMT is co-precipitated"}]}
{"compound": "CC[C@H](C)[C@H](NC(=O)[C@H](CCCNC(=N)N)NC(=O)[C@H](CCCCN)NC(=O)[C@@H]1CCCN1C(=O)[C@@H]1CCC[N+]1(C)C)C(=O)N[C@@H](C)C(=O)N[C@@H](CCCCN)C(=O)N[C@@H](CCCNC(=N)N)C(=O)N[C@@H](CCCNC(=N)N)C(=O)N[C@@H](CO)C(=O)O", "note": "[me2PPKRIAKRRS] (X1-PKRIAKRRS-OH; C-terminus assumed)", "values": [{"measurement": "concentration of efficient inhibition of N-terminal methylation of SPK-RCC1", "setting": "[2]", "result": 1.3, "unit": "µM"}, {"measurement": "binding to recombinant human NRMT (in words)", "setting": "[1]", "result": "bound to recombinant human NRMT with high affinity"}]}
{"compound": "PWP1: protein with MNR-N-terminus", "values": [{"measurement": "N-terminal acetylation reported (in words)", "setting": "[4]", "result": "reported to be N-terminally acetylated"}]}
{"compound": "SPQRIAKRRS", "values": [{"measurement": "binding to recombinant human NRMT (in words)", "setting": "[1]", "result": "very low affinity binding (in mM range, data not shown)"}]}
